Experiment [1] concerns the target Bifunctional dihydrofolate reductase-thymidylate synthase (Plasmodium falciparum K1, UniProt P13922, C59R/N51I/S108N). Kind of experiment: Binding affinity towards mutant dihydrofolate reductase (N51I+C59R+S108N DHFR) of Plasmodium falciparum.
Experiment [2] concerns Bifunctional dihydrofolate reductase-thymidylate synthase (Plasmodium falciparum K1), P13922 [UNDEFINED MUTATION]. Kind of experiment: Ratio of binding affinity for mutant (A16V+S108T) to that of wild type dihydrofolate reductase. In a few lines:
(§1)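 Each ratio is Ki for the mutant PfDHFR divided by Ki for wild-type PfDHFR. The recombinant enzymes were expressed in E. coli BL21(DE3)pLysS and purified on methotrexate-Sepharose. Ki was derived assuming inhibitors compete with substrate binding.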

Experiment [3] concerns the target Bifunctional dihydrofolate reductase-thymidylate synthase (Plasmodium falciparum K1, UniProt P13922, A16V/S108T). The experiment is described as follows: Binding affinity towards mutant dihydrofolate reductase (A16V+S108T DHFR) of Plasmodium falciparum.
Experiment [4] has as its system BC. The experiment is described as follows: Relative antiplasmodial activity to cytotoxicity in Plasmodium falciparum TM4/8.2 infected BC cells. Type of experiment: functional.
Experiment [5] deals with Bifunctional dihydrofolate reductase-thymidylate synthase (Plasmodium falciparum K1, UniProt P13922, C59R/I164L/S108N). Kind of experiment: Binding affinity towards mutant dihydrofolate reductase (C59R+S108N+I164L DHFR) of Plasmodium falciparum.
Chain of Bifunctional dihydrofolate reductase-thymidylate synthase (Plasmodium falciparum K1, UniProt P13922, C59R/I164L/S108N) (P13922 whole entry, looked up, stated change not applied): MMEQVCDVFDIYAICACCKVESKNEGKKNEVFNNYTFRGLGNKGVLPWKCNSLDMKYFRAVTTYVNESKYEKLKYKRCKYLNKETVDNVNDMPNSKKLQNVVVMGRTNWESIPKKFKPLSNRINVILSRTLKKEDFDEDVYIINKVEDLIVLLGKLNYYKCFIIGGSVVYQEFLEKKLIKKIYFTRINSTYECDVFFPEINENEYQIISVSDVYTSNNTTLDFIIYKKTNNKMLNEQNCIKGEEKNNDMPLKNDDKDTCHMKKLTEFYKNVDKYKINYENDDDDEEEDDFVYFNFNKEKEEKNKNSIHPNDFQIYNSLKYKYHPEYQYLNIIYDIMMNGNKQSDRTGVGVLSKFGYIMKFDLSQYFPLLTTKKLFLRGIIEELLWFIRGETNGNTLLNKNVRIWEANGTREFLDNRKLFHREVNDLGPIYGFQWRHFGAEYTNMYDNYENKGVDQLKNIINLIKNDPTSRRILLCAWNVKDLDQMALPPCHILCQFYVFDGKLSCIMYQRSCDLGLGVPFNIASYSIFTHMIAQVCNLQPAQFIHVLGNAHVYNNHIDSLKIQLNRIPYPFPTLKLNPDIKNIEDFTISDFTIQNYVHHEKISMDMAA
Experiment [6] deals with KB. Kind of experiment: Relative antiplasmodial activity to cytotoxicity in Plasmodium falciparum V1/S infected KB cells. Type of experiment: functional.
The test system of experiment [7] is Vero. The experiment is described as follows: Relative antiplasmodial activity to cytotoxicity in Plasmodium falciparum V1/S infected Vero cells. Type of experiment: functional.
For experiment [8], the system named is Vero. Kind of experiment: Relative antiplasmodial activity to cytotoxicity in Plasmodium falciparum Csl-2 infected Vero cells. Type of experiment: functional.
Experiment [9] has as its system Bifunctional dihydrofolate reductase-thymidylate synthase (Plasmodium falciparum K1), P13922 [UNDEFINED MUTATION]. Kind of experiment: Ratio of binding affinity for mutant (C59R+S108N+I164L) to that of wild type dihydrofolate reductase. In a few lines:
as §1

Experiment [10] concerns KB. The experiment is described as follows: In vitro cytotoxicity against Plasmodium falciparum infected KB cell line. Type of experiment: functional, cell-based. The note with it: Homo sapiens. In a few lines: (§2)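 Cytotoxicity (IC50, μM) run against three mammalian lines: Vero (African green monkey kidney fibroblasts), KB (human epidermoid carcinoma) and BC (human breast cancer). Testing followed the Skehan et al. protocol.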

The subject of experiment [11] is KB. The experiment is described as follows: Relative antiplasmodial activity to cytotoxicity in Plasmodium falciparum TM4/8.2 infected KB cells. Type of experiment: functional.
Experiment [12] addresses Bifunctional dihydrofolate reductase-thymidylate synthase (Plasmodium falciparum K1, UniProt P13922, C59R/I164L/N51I/S108N). The experiment is described as follows: Binding affinity towards mutant dihydrofolate reductase (N51I+C59R+S108N+I164L DHFR) of Plasmodium falciparum.
Experiment [13] has as its system Vero. The experiment is described as follows: Relative antiplasmodial activity to cytotoxicity in Plasmodium falciparum TM4/8.2 infected Vero cells. Type of experiment: functional.
The test system of experiment [14] is Vero. Kind of experiment: In vitro cytotoxicity against Plasmodium falciparum infected vero cell line. Type of experiment: functional, cell-based. Conditions: Chlorocebus sabaeus. In outline:
as §2

For experiment [15], the system named is Bifunctional dihydrofolate reductase-thymidylate synthase (Plasmodium falciparum K1), P13922 [UNDEFINED MUTATION]. The experiment is described as follows: Ratio of binding affinity for mutant (N51I+C59R+S108N+I164L) to that of wild type dihydrofolate reductase. In outline: as §1
Chain of Bifunctional dihydrofolate reductase-thymidylate synthase (Plasmodium falciparum K1), P13922 [UNDEFINED MUTATION] (P13922 whole entry, looked up, stated change not applied): as above
Experiment [16] concerns the target Bifunctional dihydrofolate reductase-thymidylate synthase (Plasmodium falciparum K1) (UniProt P13922). The experiment is described as follows: Ratio of binding affinity for mutant (N51I+C59R+S108N) to that of wild type dihydrofolate reductase. In a few lines:
as §1

The test system of experiment [17] is KB. Kind of experiment: Relative antiplasmodial activity to cytotoxicity in Plasmodium falciparum Csl-2 infected KB cells. Type of experiment: functional.
Experiment [18] deals with BC. Kind of experiment: Relative antiplasmodial activity to cytotoxicity in Plasmodium falciparum Csl-2 infected BC cells. Type of experiment: functional.
Experiment [19] has as its system BC. Kind of experiment: In vitro cytotoxicity against BC cell line. The note with it: Homo sapiens.

SMILES strings stand for the structures.

Chain of Bifunctional dihydrofolate reductase-thymidylate synthase (Plasmodium falciparum K1, UniProt P13922, A16V/S108T) (P13922 whole entry, looked up, stated change not applied): as above
Chain of Bifunctional dihydrofolate reductase-thymidylate synthase (Plasmodium falciparum K1, UniProt P13922, C59R/N51I/S108N) (P13922 whole entry, looked up, stated change not applied): as above
Chain of Bifunctional dihydrofolate reductase-thymidylate synthase (Plasmodium falciparum K1, UniProt P13922, C59R/I164L/N51I/S108N) (P13922 whole entry, looked up, stated change not applied): as above
Chain of Bifunctional dihydrofolate reductase-thymidylate synthase (Plasmodium falciparum K1) (P13922 whole entry, looked up): as the sequence (P13922 whole entry, looked up, stated change not applied) above

As usually defined, the Ki is a dissociation constant, usually derived from enzyme kinetics or from competition with a known ligand. A lower Ki goes with a stronger hold on the target. Usually IC50 stands for the concentration that inhibits the measured activity by half. `NC1=NC(c2cccc(Oc3cccc(C(F)(F)F)c3)c2)N(c2cccc(Cl)c2)C(N)=N1` (stereo unspecified): the inhibitory constant (Ki) in experiment [1] is 2 nM; in [3], 6.5 nM; in experiment [5], 0.6 nM; in experiment [12], 4.8 nM. Also, the Ratio in [2] was 2.4; in experiment [9] it was 0.2; in experiment [15], 1.8; in experiment [16], 0.7. Also, the Safety ratio is listed as 2 in the experiment on BC [4]; 1.9 in the experiment with KB [6]; 9.4 in the experiment with Vero [7]; 8.8 in the experiment on Vero [8]; 1.9 in the experiment with KB [11]; 9.4 in the experiment with Vero [13]. Besides, the Safety ratio was determined as 1.8 in the experiment on KB [17] and 1.9 with BC [18]. Besides, the concentration for half-maximal inhibition (IC50) in the experiment on KB [10] was determined as 6000 nM; with Vero [14], 30000 nM; in the experiment on BC [19], 6400 nM.
On to `NC1=NC(c2cccc(Oc3ccc(Cl)cc3)c2)N(c2ccc(Cl)cc2)C(N)=N1` (stereo unspecified), for which the Ki in [1] came to 85.5 nM; in [3], 7.5 nM; in experiment [5] it was 151 nM; in [12], 121 nM. For the same compound, the Ratio came to 5.4 in experiment [2], 108 in [9], 86.4 in experiment [15] and 61.1 in experiment [16]. The Safety ratio with BC [4] is on record as 2.5; in the experiment with KB [6], 1.1; in the experiment with Vero [7], 8.2; with Vero [8] it was 7.8; in the experiment with KB [11] it was 1.4; with Vero [13], 11.1. The Safety ratio turned out to be 1 in the experiment with KB [17] and 1.8 in the experiment on BC [18]. The concentration for half-maximal inhibition (IC50) in the experiment with KB [10] came out at 4000 nM; in the experiment on Vero [14] it was 31000 nM; in the experiment with BC [19], 7000 nM.
As to `NC1=NC(c2cccc(Oc3cc(Cl)cc(Cl)c3)c2)N(c2cccc(Cl)c2)C(N)=N1` (stereo unspecified), the Ki amounted to 1 nM in [1], 4.7 nM in experiment [3], 0.6 nM in experiment [5] and 2.7 nM in [12]. Besides, the Ratio in experiment [2] came to 2.6; in experiment [9] it was 0.3; in [15], 1.5; in experiment [16], 0.6. For the same compound, the Safety ratio in the experiment on BC [4] is given as 1.8; in the experiment on KB [6], 1.5; with Vero [7], 7.2; in the experiment with Vero [8] it was 7.2; in the experiment on KB [11], 1.1; in the experiment on Vero [13] it was 5.1. For the same compound, the Safety ratio stood at 1.5 in the experiment with KB [17] and 2.6 in the experiment with BC [18]. In addition, the results for the IC50 in the experiment with KB [10], in the experiment with Vero [14] and in the experiment on BC [19] were 6000 nM, 28000 nM and 10000 nM, respectively.
`NC1=NC(c2cccc(Oc3ccccc3)c2)N(c2cccc(Cl)c2)C(N)=N1` (stereo unspecified): the Ki in experiment [1] was 2.5 nM; in [3], 2.5 nM; in experiment [5], 3 nM; in [12], 5.8 nM. The Ratio in experiment [2] is 2.3; in [9], 2.7; in experiment [15] it was 5.3; in [16] it was 2.3. The Safety ratio with BC [4] is 3.8; in the experiment on KB [6], 1.1; in the experiment on Vero [7], >13.9; in the experiment on Vero [8], >14.7; with KB [11], 1.8; in the experiment on Vero [13], >22.7. Further, the Safety ratio is given as 1.2 in the experiment with KB [17] and 2.5 with BC [18]. Besides, the IC50 in the experiment with KB [10] is 4000 nM; in the experiment with Vero [14] it was > 50000 nM; in the experiment on BC [19] it was 8400 nM.
With `CC(C)C1(C)N=C(N)N=C(N)N1c1cccc(Cl)c1` (stereo unspecified), the Ki stood at 196 nM in experiment [1], 2180 nM in experiment [3], 213 nM in experiment [5] and 472 nM in experiment [12]. The Ratio in [2] was 85; in [9], 8.4; in experiment [15] it was 18.1; in experiment [16] it was 7.7.
Consider `CCCCCCC1(C)N=C(N)N=C(N)N1c1ccc(Cl)cc1` (stereo unspecified), for which the Ki is 11.3 nM in experiment [1], 955 nM in experiment [3], 41.8 nM in experiment [5] and 69.2 nM in experiment [12]. The Ratio is 1590 in [2], 69.6 in [9], 115 in experiment [15] and 18.8 in experiment [16].
With `CC(C)C1(C)N=C(N)N=C(N)N1c1ccc(Cl)cc1` (stereo unspecified), the inhibitory constant (Ki) in experiment [1] was 1370 nM; in [3] it was 44800 nM; in experiment [5], 4620 nM; in [12], > 10000 nM. In addition, the Ratio in [2] was 1230; in [9], 127; in experiment [15], > 274; in experiment [16], 37.5.
Consider `CCCC1(C)N=C(N)N=C(N)N1c1ccc(Cl)cc1` (stereo unspecified), for which the inhibitory constant (Ki) in experiment [1] is 560 nM; in experiment [3] it was 9230 nM; in experiment [5], 3650 nM; in experiment [12], 4430 nM. The Ratio came to 2640 in experiment [2], 1040 in experiment [9], 1270 in [15] and 160 in experiment [16].
With `NC1=NC(c2cccc(Oc3ccccc3)c2)N(c2ccc(Cl)cc2)C(N)=N1` (stereo unspecified), the Ki was found to be 23.6 nM in [1], 2.7 nM in experiment [3], 132 nM in [5] and 239 nM in experiment [12]. In addition, the Ratio in experiment [2] was 5.4; in [9], 264; in experiment [15] it was 478; in [16] it was 47.1.
On to `CCCOc1ccc(C2N=C(N)N=C(N)N2c2cccc(Cl)c2)cc1` (stereo unspecified), for which the inhibition constant (Ki) in experiment [1] stood at 2.1 nM; in experiment [3] it was 9.3 nM; in experiment [5] it was 0.5 nM; in [12], 2.7 nM. Also, the Safety ratio is reported as 120 with BC [4]; 2.1 with KB [6]; >17.2 with Vero [7]; >17.2 in the experiment on Vero [8]; 24 with KB [11]; >200 in the experiment with Vero [13]. For the same compound, the Safety ratio in the experiment with KB [17] came to 2.1; in the experiment on BC [18], 10.3. The values for the IC50 in the experiment on KB [10], in the experiment on Vero [14] and in the experiment on BC [19] were 6000 nM, > 50000 nM and 30000 nM, respectively.
`NC1=NC(c2cccc(OCc3ccccc3)c2)N(c2ccc(Cl)cc2)C(N)=N1` (stereo unspecified): the Ki in experiment [1] is 220 nM; in experiment [3] it was 6.2 nM; in experiment [5] it was 771 nM; in experiment [12], 638 nM. In addition, the Ratio in experiment [2] was determined as 8.9; in experiment [9], 1100; in [15] it was 911; in experiment [16] it was 315.
`Nc1nc(N)c(-c2cccc(Cl)c2)c(CCCOC(=O)OCc2ccccc2)n1`: the figures for the Ki in [1], in experiment [5] and in [12] were 1.1 nM, 0.8 nM and 3.6 nM, respectively. Further, the Safety ratio in the experiment with BC [4] was 1.9; in the experiment with KB [6], 0.3; in the experiment with Vero [7], 0.9; in the experiment with Vero [8] it was 2.7; in the experiment with KB [11], 0.8; in the experiment on Vero [13], 2.7. For the same compound, the Safety ratio is given as 0.8 with KB [17] and 1.9 in the experiment on BC [18]. The Ratio in experiment [9] turned out to be 0.7; in experiment [15] it was 3; in experiment [16] it was 0.9. Moreover, the IC50 with KB [10] was determined as 1600 nM; in the experiment on Vero [14], 5200 nM; in the experiment on BC [19] it was 3600 nM.
